ChEMBL document CHEMBL1126202, “Dual-action penems and carbapenems” (J Med Chem, 1992)

Experiments:
[1] = test system: Bacteroides thetaiotaomicron; test: In vitro antibacterial activity against Bacteroides thetaiotaomicron 62B; assay type: functional
Outline: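 Anaerobic MICs were determined in microtiter plates in Schaedler's broth supplemented with coenzyme I and hemin. Incubation was under an oxygen-free hydrogen-carbon dioxide atmosphere.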

Bacteroides fragilis [2] = test: In vitro antibacterial activity against Bacteroides fragilis F117A; assay type: functional
Outline: (§1)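 MIC by broth dilution in microtiter plates, run in an oxygen-free hydrogen–carbon dioxide atmosphere. Medium: Schaedler's broth with coenzyme I and hemin added.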

Clostridium perfringens = test: In vitro antibacterial activity against Clostridium perfringens 13424; assay type: functional; outline: as §1
Escherichia coli [3] = test: In vitro antibacterial activity against Escherichia coli 257; assay type: functional
Escherichia coli [4] = test: In vitro antibacterial activity against Escherichia coli TEM-1 (constitutive beta-lactamase producer); assay type: functional
Outline: (§2)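 MIC was determined by agar dilution on Mueller-Hinton agar. Serial 2-fold aqueous dilutions were diluted 10-fold in agar to give final concentrations of 128 to 0.0156 μg/mL. Plates were inoculated by Steers replicator with overnight broth cultures diluted 100-fold.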

Escherichia coli [5] = test: Concentration inhibiting [14C]- Penicillin G binding to Escherichia coli UB1005 PBP4 (penicillin binding protein) 49 kDa; assay type: functional
Outline: (§3)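 Solubilized membranes from sonicated E. coli UB1005 were used as the PBP source. Inhibition of [14C]penicillin G binding to the PBPs was measured.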

Proteus mirabilis = test: In vitro antibacterial activity against Proteus mirabilis 90; assay type: functional
Outline: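 Proteus MICs were determined by agar dilution on Mueller-Hinton agar containing 3% agar. Serial 2-fold dilutions gave final concentrations of 128 to 0.0156 μg/mL. Plates were replicator-inoculated with 100-fold-diluted overnight broth cultures.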

[6] = biological target: T1, Peptidoglycan D,D-transpeptidase MrdA (Escherichia coli K-12) (UniProt P0AD65); test: Concentration inhibiting [14C]- Penicillin G binding to Escherichia coli UB1005 PBP2 (penicillin binding protein) 66 kDa; outline: as §3
T1 sequence (whole entry): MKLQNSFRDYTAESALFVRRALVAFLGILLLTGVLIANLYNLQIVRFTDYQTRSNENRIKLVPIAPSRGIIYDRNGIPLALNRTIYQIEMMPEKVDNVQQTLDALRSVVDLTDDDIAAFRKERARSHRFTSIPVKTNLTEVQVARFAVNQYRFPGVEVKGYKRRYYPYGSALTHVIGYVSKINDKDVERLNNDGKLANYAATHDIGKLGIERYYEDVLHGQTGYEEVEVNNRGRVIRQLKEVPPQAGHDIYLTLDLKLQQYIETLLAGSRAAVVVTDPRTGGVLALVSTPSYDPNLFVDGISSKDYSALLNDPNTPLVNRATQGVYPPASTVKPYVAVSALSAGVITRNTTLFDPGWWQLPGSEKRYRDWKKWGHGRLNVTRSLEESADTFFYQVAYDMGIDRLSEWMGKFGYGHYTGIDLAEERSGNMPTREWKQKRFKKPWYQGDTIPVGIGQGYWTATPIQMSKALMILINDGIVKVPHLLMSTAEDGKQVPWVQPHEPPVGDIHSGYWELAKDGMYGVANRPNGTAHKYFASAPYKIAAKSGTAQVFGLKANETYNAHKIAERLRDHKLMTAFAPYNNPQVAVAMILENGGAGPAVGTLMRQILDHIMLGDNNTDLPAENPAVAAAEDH

Pseudomonas aeruginosa = test: In vitro antibacterial activity against Pseudomonas aeruginosa 8780; assay type: functional; outline: as §2
Staphylococcus aureus [7] = test: In vitro antibacterial activity against Staphylococcus aureus 67(methicillin resistant); assay type: functional
Outline: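 MIC by agar dilution on Mueller-Hinton agar. Compounds were serially 2-fold diluted in water, final 128 to 0.0156 μg/mL in agar. Inoculum: overnight broth culture diluted 100-fold, applied with a Steers replicator.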

Streptococcus pyogenes = test: In vitro antibacterial activity against Streptococcus pyogenes 4; assay type: functional
Outline: (§4)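 Streptococcal MICs were determined by agar dilution on brain heart infusion agar supplemented with 20 units/mL bovine liver catalase. Final concentrations were 128 to 0.0156 μg/mL from 2-fold dilutions. Inocula were overnight broth cultures diluted 100-fold, applied by Steers replicator.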

Staphylococcus aureus [8] = test: In vitro antibacterial activity against staphylococcus aureus smith; assay type: functional; outline: as §2
Clostridioides difficile [9] = test: In vitro antibacterial activity against Clostridium difficile 701; assay type: functional
Clostridioides difficile [10] = test: In vitro antibacterial activity against Clostridium difficile 651; assay type: functional
Bacteroides fragilis [11] = test: In vitro antibacterial activity against bacteroides fragilis S2; assay type: functional
Outline: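 Anaerobic MIC, run in microtiter plates in Schaedler's broth supplemented with coenzyme I and hemin. Incubated in an oxygen-free hydrogen–carbon dioxide atmosphere.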

Escherichia coli [12] = test: In vitro antibacterial activity against Escherichia coli 25922; assay type: functional; outline: as §2
Enterobacter cloacae = test: In vitro antibacterial activity against enterobacter cloacae P99 (constitutive beta-lactamase producer); assay type: functional; outline: as §2
Klebsiella pneumoniae = test: In vitro antibacterial activity against klebsiella pneumoniae A; assay type: functional
Outline: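 Agar-dilution MIC on Mueller-Hinton agar. Serial 2-fold dilutions were made in water, giving final agar concentrations of 128 to 0.0156 μg/mL. Inoculum was an overnight broth culture diluted 100-fold, applied with a multipoint replicator.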

[13] = biological target: Penicillin-binding protein 2 (Staphylococcus aureus) (UniProt Q53729); test: Concentration inhibiting [14C]- Penicillin G binding to Staphylococcus aureus ATCC 29213 Penicillin binding protein 2, 80 kDa
Streptococcus pneumoniae = test: In vitro antibacterial activity against streptococcus pneumoniae 6301; assay type: functional; outline: as §4
Escherichia coli [14] = test: Effect on replication DNA biosynthesis in Escherichia coli H560 (permeabilised cells).; assay type: functional, organism-based
Outline: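 Toluene-permeabilized E. coli H560 cells were used. Replicative DNA synthesis was measured as ATP-dependent [3H]thymidine incorporation into trichloroacetic acid-insoluble material. IC50 is the concentration giving 50% inhibition.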

[15] = biological target: Penicillin-binding protein 1A (Escherichia coli K-12) (UniProt P02918); test: Concentration inhibiting [14C]- Penicillin G binding to Escherichia coli UB1005 PBP1a (penicillin binding protein) 90 kDa
Sequence of Penicillin-binding protein 1A (Escherichia coli K-12) (P02918 whole entry, looked up): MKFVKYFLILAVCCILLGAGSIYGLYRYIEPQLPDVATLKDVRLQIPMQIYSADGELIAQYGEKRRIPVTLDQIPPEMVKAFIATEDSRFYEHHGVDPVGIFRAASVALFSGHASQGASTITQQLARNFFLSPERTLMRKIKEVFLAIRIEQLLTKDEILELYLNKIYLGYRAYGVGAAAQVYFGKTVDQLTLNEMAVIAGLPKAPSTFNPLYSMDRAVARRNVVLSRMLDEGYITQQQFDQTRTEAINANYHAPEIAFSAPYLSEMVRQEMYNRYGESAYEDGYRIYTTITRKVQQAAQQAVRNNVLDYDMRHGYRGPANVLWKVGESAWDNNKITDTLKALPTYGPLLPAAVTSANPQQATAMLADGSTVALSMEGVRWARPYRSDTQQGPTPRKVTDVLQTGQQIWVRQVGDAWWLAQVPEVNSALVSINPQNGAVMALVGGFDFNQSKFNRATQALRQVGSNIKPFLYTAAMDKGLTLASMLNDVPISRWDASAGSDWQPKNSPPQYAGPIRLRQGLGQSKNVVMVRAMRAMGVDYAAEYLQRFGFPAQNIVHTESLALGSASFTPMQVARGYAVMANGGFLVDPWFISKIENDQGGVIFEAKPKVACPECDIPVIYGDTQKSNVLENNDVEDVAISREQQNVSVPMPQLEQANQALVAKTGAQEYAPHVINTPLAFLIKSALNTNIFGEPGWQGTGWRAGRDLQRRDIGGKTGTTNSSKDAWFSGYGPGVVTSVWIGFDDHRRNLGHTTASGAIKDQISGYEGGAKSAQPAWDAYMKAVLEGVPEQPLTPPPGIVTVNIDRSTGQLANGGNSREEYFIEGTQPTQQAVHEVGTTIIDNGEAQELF

Structure (SMILES) | MIC [1] | MIC (Bacteroides fragilis [2]) | MIC (Clostridium perfringens) | MIC (Escherichia coli [3]) | MIC (Escherichia coli [4]) | IC90 (Escherichia coli [5]) | MIC (Proteus mirabilis) | IC90 [6] | MIC (Pseudomonas aeruginosa) | MIC (Staphylococcus aureus [7]) | MIC (Streptococcus pyogenes) | MIC (Staphylococcus aureus [8]) | MIC (Clostridioides difficile [9]) | MIC (Clostridioides difficile [10]) | MIC (Bacteroides fragilis [11]) | MIC (Escherichia coli [12]) | MIC (Enterobacter cloacae) | MIC (Klebsiella pneumoniae) | IC90 [13] | MIC (Streptococcus pneumoniae) | other results
C[C@@H](O)[C@H]1C(=O)N2C(C(=O)[O-])=C(CO)S[C@H]12.[Na+] | 0.125 µg/mL | 64 µg/mL | 0.5 µg/mL | 4 µg/mL | 4 µg/mL | > 100 µg/mL | 8 µg/mL | 30 µg/mL | 64 µg/mL | > 64 µg/mL | 0.125 µg/mL | 0.25 µg/mL | 2 µg/mL | – | – | – | – | – | – | – | –
C[C@@H](O)[C@H]1C(=O)N2C(C(=O)[O-])=C(COC(=O)c3cn(CCF)c4c(F)c(N5CCN(C)CC5)c(F)cc4c3=O)S[C@H]12.[Na+] | 4 µg/mL | – | < 0.125 µg/mL | 0.25 µg/mL | 0.5 µg/mL | > 100 µg/mL | 1 µg/mL | 10 µg/mL | 16 µg/mL | 1 µg/mL | < 0.0156 µg/mL | 0.125 µg/mL | 1 µg/mL | 0.5 µg/mL | < 0.125 µg/mL | 0.25 µg/mL | 0.5 µg/mL | 0.5 µg/mL | 0.5 µg/mL | < 0.0156 µg/mL | IC50 (Escherichia coli [14]): 4.7 µg/mL; IC90 [15]: 2 µg/mL
C[C@@H](O)[C@H]1C(=O)N2C(C(=O)[O-])=C(COC(=O)N3CCN(c4cc5c(cc4F)c(=O)c(C(=O)O)cn5C4CC4)CC3)S[C@H]12.[Na+] | 16 µg/mL | 1 µg/mL | 0.25 µg/mL | 0.0625 µg/mL | 0.0625 µg/mL | > 100 µg/mL | 1 µg/mL | 30 µg/mL | 2 µg/mL | 4 µg/mL | 0.0313 µg/mL | 0.125 µg/mL | 8 µg/mL | 4 µg/mL | 16 µg/mL | 0.06 µg/mL | 0.0625 µg/mL | 0.25 µg/mL | 2 µg/mL | 0.0313 µg/mL | IC50 (Escherichia coli [14]): 3 µg/mL; IC90 [15]: 2 µg/mL
